Data on two compounds can be found in PMC5774489 (OncoTargets and therapy, 2018).

Where two headings read alike, the source gives them in different places.

Format in all cases: cell-based
Assay [1] concerns MCF-7 human breast cancer cells. The assay is described as follows: MTT antiproliferative activity, MCF-7. To be noted: read-out: IC50, MCF-7. In short, it runs like this:
(§1)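 Cells were pre-incubated for 24 h at 37°C in 5% CO2. Medium was replaced with test compound at 10−4, 10−5, 10−6, 10−7 and 10−8 M for 72 h at 37°C. After a PBS wash, MTT was added for at least 4 h at 37°C and OD was read at 570 nm. IC50 (50% cell killing) came from percent viability versus log concentration; mean ± SEM, n=3.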

Assay [2] has as its system A549 human adenocarcinomic alveolar basal epithelial cells. Briefly: MTT antiproliferative activity, A549. To be noted: read-out: IC50, A549. Put shortly: as §1
The subject of assay [3] is B16F10 mouse melanoma cells. Briefly: MTT antiproliferative activity, B16F10. To be noted: read-out: IC50, B16F10. In short, it runs like this: as §1
Assay [4] relates to selected malignant cell lines (B16F10, MCF-7, HCT-116, A549, HepG2). The assay is described as follows: MTT antiproliferative activity, selected malignant cell lines as a panel. As to conditions: 72 h, read-out: IC50 values, range over the selected malignant cell lines. Put shortly: as §1
The subject of assay [5] is Helf human embryonic lung fibroblast. Briefly: MTT antiproliferative activity, Helf. As to conditions: 72 h, read-out: IC50, Helf. Put shortly:
as §1

Assay [6] concerns HCT-116 human colon cancer cells. The assay is described as follows: MTT antiproliferative activity, HCT-116. As to conditions: read-out: IC50, HCT-116. In short, it runs like this: as §1
Assay [7] relates to HepG2 human hepatocarcinoma. Briefly: MTT antiproliferative activity, HepG2. To be noted: read-out: IC50, HepG2. In short, it runs like this:
as §1

In assay [8] the test system is human normal liver cells (L02). Briefly: MTT antiproliferative activity, L02. As to conditions: 72 h, read-out: IC50, L02. Put shortly:
as §1

The mark [9] stands for this setting: MTT, mean ± SEM, n=3, normal cells.

The term IC50 denotes the concentration that inhibits the measured activity by half. In the case of `C=C(C)[C@@H]1CC[C@]2(C(=O)O)CC[C@]3(C)[C@H](CC[C@@H]4[C@@]5(C)CC[C@H](O)C(C)(C)[C@@H]5CC[C@]43C)[C@@H]12` [BA, Betulinic acid], the IC50 is 17.5 ± 1.72 µM in assay [1] (Homo sapiens, MCF7, 72 h); 38.3 ± 5.9 µM in assay [2] (Homo sapiens, A549, 72 h); 27 ± 2.5 µM in assay [3] (Mus musculus, B16-F10, 72 h); 17.5 to 38.3 µM in assay [4]; 62 ± 8.61 µM in assay [5] (Homo sapiens, HELF); 27.3 ± 3.28 µM in assay [6] (Homo sapiens, HCT-116, 72 h). For the same compound, the IC50 in assay [7] (Homo sapiens, HepG2, 72 h) was 30.4 ± 5.14 µM; in assay [8] (Homo sapiens), 96.3 ± 7.99 µM.

On to `N.N.[Cl][Pt][Cl]` [Cisplatin], for which the IC50 in assay [1] (MTT, 72 h, mean ± SEM, n=3) amounted to 7.83 ± 0.52 µM; in assay [2] (MTT, 72 h, mean ± SEM, n=3), 12.7 ± 1.85 µM; in assay [3] (MTT, 72 h, concentration that caused 50% cell killing, mean ± SEM, n=3), 11.7 ± 0.95 µM; in assay [5] (setting [9]), 21.8 ± 3.03 µM; in assay [6] (MTT, 72 h, mean ± SEM, n=3) it was 9.45 ± 1.04 µM; in assay [7] (MTT, 72 h, mean ± SEM, n=3) it was 4.77 ± 0.62 µM. Besides, in assay [8] (setting [9]), the IC50 was found to be 9.17 ± 0.83 µM.
